High-throughput results as filed in PubChem.
hiPSC survival = enhancers of human iPSC single-cell survival | survival enhancement, % at 20 µM | hiPSC single-cell survival, ATPlite luminescence; 100% = ROCK inhibitor wells, 0% = DMSO | 360,000 compounds, 0.044% hits; in the data active means survival enhancement above about 18%;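 further: cells exposed to compounds for 16 hours before the ATP read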
MPTP block = blocks calcium-induced mitochondrial swelling. 360,000 compounds, 1.4% hits. isolated mouse mitochondria, Ca2+ swelling absorbance, 30 min. inhibition, % at 10 µM;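 active means inhibition of 50% or more, scaled per plate between neutral and stimulator controls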;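 further: 0% = DMSO wells given calcium and 100% = 1 mM EGTA wells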
UBC13 polyUb = blocks human UBC13 polyubiquitin chain formation. TR-FRET. inhibition, % at 20 µM. 330,000 compounds, 0.47% hits. AID 485273; in the data active means inhibition above about 45%, passing the limit was not always enough; inconclusive means no clear call, values can overlap the other calls
Target sequence (P61088 whole entry, looked up): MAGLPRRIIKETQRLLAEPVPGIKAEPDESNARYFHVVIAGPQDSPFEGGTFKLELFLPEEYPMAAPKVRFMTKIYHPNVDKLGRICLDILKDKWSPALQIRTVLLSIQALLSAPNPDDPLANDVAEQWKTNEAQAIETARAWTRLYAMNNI
Exocytosis inh = lytic granule exocytosis inhibition | 360,000 compounds, 0.66% hits | TALL-104 LAMP-1 surface exposure, flow cytometry; cells stimulated with thapsigargin and PMA | inhibition, % at 10 µM | AID 651702;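 active means inhibition above about 55%, limit read from the data; inconclusive means no clear call, values can overlap the other calls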
Apaf1 inhib = inhibitors of human Apaf-1 apoptosome | AID 489030 | O14727 | 330,000 compounds, 0.71% hits | reconstituted apoptosome caspase-3 activity, DEVD-Rh110 fluorescence | inhibition, % at 20 µM; active means inhibition of at least 40% at 20 µM;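 further: plate controls were DMSO wells for no effect and DEVD-CHO caspase inhibitor wells for full effect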
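System: reconstituted apoptosome with Apaf-1, cytochrome c, caspase-9, procaspase-3, dATP; Signal: Rh110 fluorescence intensity; Schedule: 30 min compound preincubation, 50 min activation, room temperature; Reagent: cytochrome c trigger plus (Z-DEVD)2-Rh110 caspase-3 substrate.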
beta cell repl = MIN6 beta-cell proliferation induction; 330,000 compounds, 0.29% hits; MIN6 cells proliferation, ATPlite luminescence, 48 h; cells starved in 0.2% serum; 100% = growth in 10% serum; proliferation, % at 10 µM;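 active means compounds whose signal lies at least 3.5 SD above the mean of all wells on their plate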;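 further: 0% = DMSO-treated cells in low-serum medium and 100% = 10% serum control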
Casp3 UBC13 ctr = inhibits human caspase-3 in UBC13 counter-screen; shares compounds with UBC13 polyUb; Recombinant caspase-3, Caspase-Glo 3/7 luminescence, 60 min; inhibition, % at 20 µM; 1,400 compounds, 4% hits;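 active means mean inhibition across replicates above about 26%, limit read from the data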;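 further: plate controls were DMSO with caspase-3 for no effect and DMSO wells lacking enzyme for full effect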
Target sequence (P42574 whole entry, looked up): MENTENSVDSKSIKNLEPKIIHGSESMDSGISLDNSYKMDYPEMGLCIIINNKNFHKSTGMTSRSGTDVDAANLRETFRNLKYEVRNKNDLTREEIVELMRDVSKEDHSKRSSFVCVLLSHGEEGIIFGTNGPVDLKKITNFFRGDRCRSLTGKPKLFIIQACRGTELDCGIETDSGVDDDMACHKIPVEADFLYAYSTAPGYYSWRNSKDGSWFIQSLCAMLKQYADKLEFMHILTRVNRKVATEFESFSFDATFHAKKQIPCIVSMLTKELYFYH
UBC13 conf = human UBC13 polyubiquitin inhibition, confirmed | AID 488859 | UBC13 polyubiquitination, TR-FRET, biochemical | 1,400 compounds, 68% hits | inhibition, % at 10 µM | shares compounds with UBC13 polyUb; in the data active means inhibition above about 45%; inconclusive means no clear call, values can overlap the other calls
* marks the source's active call; other numbers are inactive results; ? = inconclusive; · = no result given. An excerpt weighted towards active compounds, which were near 3% of everything screened.

SMILES	hiPSC survival	MPTP block	UBC13 polyUb	Exocytosis inh	Apaf1 inhib	beta cell repl	Casp3 UBC13 ctr	UBC13 conf
Cn1c(SCC(=O)NCc2ccc(F)cc2)ncc(C(=O)Nc2ccccc2)c1=O	-0.6	-1.2	59.7*	-11.0	4.2	-5.7	87.2*	53.4*
Cn1c(SCC(=O)NCC2CCCO2)ncc(C(=O)Nc2ccc(Cl)cc2)c1=O (configuration not stated)	-0.4	-0.9	58.2*	0.1	12.5	-7.2	97.5*	68.9*
COc1ccc(-c2nn(-c3ccccc3)cc2/C=N/O)cc1OC	0.0	1.1	12.3	10.6	4.0	-2.8	·	·
CCCn1c(N)c(N(CCOC)C(=O)CSc2cc(C)c3cccc(C)c3n2)c(=O)[nH]c1=O	0.5	0.1	-8.0	-4.4	1.9	4.3	·	·
COc1cccc(NC(=O)CSc2nc3ccccc3c(=O)n2Cc2cccs2)c1	4.7	3.3	60.6*	3.1	-0.2	0.8	3.6	57.6*
COc1ccc(-c2cc(C(=O)NCCCN3CCCC3=O)c3ccccc3n2)cc1	0.1	-1.8	46.7*	-13.3	27.5	-2.0	-1.2	54.0*
CCCC[C@@H](CN[C@H](C)CNC)NCC1CCC(C(C)(C)C)CC1 (some centres not stated)	·	·	61.4*	·	31.1	-8.3	-2.5	14.2
CCC(C(=O)NC1CCCC1)N(C(=O)c1snc(C(N)=O)c1N)c1ccc(OC)cc1 (configuration not stated)	-0.2	0.5	52.2*	3.1	6.0	0.0	-1.1	62.1*
Cc1ccc(C)c(NC(=O)CN(C)C(=O)c2oc3c(Cl)cccc3c2C)c1	-0.1	0.5	6.3	9.9	20.1	1.0	·	·
CCc1nc2ccccc2c(C(=O)OCc2nc3ccccc3c(=O)[nH]2)c1C	-2.0	0.1	62.0*	3.1	5.2	-1.9	1.4	57.8*
Cc1ccc(O)c(NC(=O)c2ccc3c(c2)C(=O)N(Cc2ccco2)C3=O)c1	-0.5	-0.1	-21.7	-6.3	-5.3	-3.1	·	·
CNC(=O)C1(C)CCN1C(=O)Cc1ccc(C(C)C)cc1 (configuration not stated)	0.1	7.5	·	-5.8	·	·	·	·
CN(CC(=O)Nc1c(Cl)cccc1Cl)C(=O)c1ccccc1SCC(=O)N1CCCC1	0.0	-2.0	11.7	-4.4	29.3	0.0	·	·
Cn1c(SCC(=O)NCCc2ccccc2)ncc(C(=O)Nc2ccccc2)c1=O	0.0	-1.0	46.5*	2.0	-1.8	0.2	94.1*	39.8
COC(=O)C(Cc1c[nH]c2ccccc12)NC(=O)C1CC1 (configuration not stated)	-0.1	-2.6	0.1	4.8	1.6	-1.0	·	·
O=C(NCCCN1CCN(c2ccccc2)CC1)C1CCCN(c2ncnc3c2nc2n3CCCCC2)C1 (configuration not stated)	-0.5	0.0	80.3*	2.9	-0.7	1.6	-4.8	100.6*
COc1ccc(N2CCN(C(=O)c3ccc(NC(=O)C4=CSCCO4)cc3)CC2)cc1	-0.3	-1.2	4.6	-4.6	-2.4	-2.8	·	·
Cc1nn(-c2ccccc2)c(C)c1C(=O)OCC(=O)Nc1cccc(S(N)(=O)=O)c1	-0.1	-1.4	3.1	0.4	0.3	-3.3	·	·
CCCCCCCCOC(=O)c1c(CSC(=N)N)n(C)c2cc(Br)c(OC(C)=O)cc12	-0.5	-0.5	95.5*	72.4*	14.0	-3.3	4.4	113.7*
COCCN=c1scc(-c2ccco2)n1/N=C/c1ccc(O)c(O)c1O	-0.2	0.9	46.3*	1.7	19.2	-4.1	-2.1	7.6
COc1ccccc1NS(=O)(=O)c1cc2c3c(c1)CCN3C(=O)CC2	0.2	0.0	-6.3	-6.5	3.2	3.5	·	·
COCCn1c(SCC(=O)Nc2cccc(OC)c2)nnc1-c1ccc(Cl)cc1	0.8	0.5	11.8	0.3	-8.7	-2.0	·	·
COc1ccc(-c2c(-c3cc(OC)cc(OC)c3)n(C)c3ccc(Br)cc23)cc1	2.2	0.1	48.5*	-4.1	-1.5	-3.3	2.5	41.5
CCCCN(CC)c1nc(N)c(C#N)c(CC#N)c1C#N	-2.0	5.7	10.3	1.4	19.0	-2.8	·	·
CCCN(CC(=O)Nc1ccccc1OC)CC(=O)c1c(N)n(Cc2ccccc2)c(=O)n(C)c1=O	0.1	-0.1	·	1.7	·	·	·	·
SMILES	hiPSC survival	MPTP block	UBC13 polyUb	Exocytosis inh	Apaf1 inhib	beta cell repl	Casp3 UBC13 ctr	UBC13 conf
CC1(c2ccc3ccccc3c2)NC(=O)N(CC(=O)Nc2ncccc2O)C1=O (configuration not stated)	8.8	0.6	-6.2	-0.6	-5.8	2.8	·	·
CC(=O)Nc1ccc(NC(=O)c2nc(S(=O)(=O)Cc3cccc(C)c3)ncc2Cl)cc1	4.7	3.8	45.1*	-5.1	5.8	-7.0	2.1	46.9*
CCCN1CCN(C(=O)C2CCN(c3ncnc4c3nc3n4CCCCC3)CC2)CC1	-0.4	-0.8	76.6*	-0.4	-7.5	-1.6	-1.2	94.0*
NCCCC[C@@H]1NC(=O)c2cc([N+](=O)[O-])cc(F)c2NCCCC[C@@H](C(N)=O)NC(=O)CNC1=O	-1.6	-1.2	84.9*	2.5	4.5	2.2	-3.9	77.0*
Nc1c(C(=O)Nc2ccccc2)c2nc3ccccc3nc2n1CCCN1CCOCC1	0.0	-1.7	64.1*	25.5	33.7	-4.3	4.5	54.5*
Cn1c(Cc2ccccc2)nc(=O)c2ccccc21	1.2	-2.5	·	-1.8	·	·	·	·
O=c1c2sccc2[nH]c(=S)n1-c1ccccc1	-0.2	0.2	64.6*	2.2	-22.3	3.1	1.9	?
CCCCc1n[nH]c2c1/C(=N/O)CC(C)(C)C2	-1.2	-0.9	10.0	1.6	-6.3	-1.7	·	·
Cc1ccc(N2C(=O)c3cccc4c([N+](=O)[O-])ccc(c34)C2=O)c2cccnc12	4.6	5.7	-12.4	13.3	-11.5	-6.1	·	·
CCc1ccccc1OCC(=O)OCC(=O)Nc1cc(C)on1	1.3	0.0	48.2*	6.5	-2.5	-3.7	5.7	16.0
CCc1ccc(-c2cc(C(=O)N/N=C/c3ccccn3)[nH]n2)cc1	-1.0	-1.7	49.9*	5.7	11.9	-2.1	1.8	53.9*
NC(=O)CCCn1c(C(=O)c2cc(Cl)c(N)c(Cl)c2)c2ccc([N+](=O)[O-])cc2[n+]1[O-]	-4.7	-1.5	82.4*	4.0	7.8	-7.2	1.4	78.5*
